This passage reports inhibition, IC50 and Papp results from ChEMBL document CHEMBL1152519, “Synthesis, structural activity-relationships, and biological evaluation of novel amide-based allosteric binding site antagonists in NR1A/NR2B N-methyl-D-aspartate receptors” (Bioorg Med Chem, 2009).

Activity calls are given as the source filed them. The rule behind the calls is not given here.

For data set [1], the species on record is Rattus norvegicus. Briefly: Inhibition of voltage-gated sodium channel in Sprague-Dawley rat cortical neuron at 3 uM by whole cell patch clamp technique. Background: In patch-clamp work, channel activity is measured electrically.
Data set [2] deals with Glutamate receptor ionotropic, NMDA 1/NMDA 2B (Mus musculus, UniProt P35438+Q01097). Briefly: Antagonist activity at mouse recombinant NR1/NR2B receptor expressed in frog oocytes assessed as inhibition of glutamate/glycine-induced current by two electrode voltage clamp method. The data set is classed as functional, cell-based, Oocyte. In a few lines: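 Xenopus oocytes injected with 3–5 ng NR1 and 7–10 ng NR2 cRNA, kept in Barth's solution at 15 °C, recorded 2–7 d later at 23 °C under two-electrode voltage clamp at −40 mV. Bath was 90 NaCl, 1 KCl, 10 HEPES, 0.5 BaCl2 (mM), pH 7.4/7.6, plus 10 μM EDTA. Glutamate (50–100 μM) plus glycine 30 μM was applied, then 5–8 inhibitor concentrations. Leak-corrected; n = 11 oocytes from 2 frogs.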
For orientation: Two-electrode voltage clamp holds a large cell at a set potential and records current.

The subject of the next data set is MDCK. Briefly: Apparent permeability from apical to basolateral side of MDR1-expressing MDCK cells at 5 uM after 2 hrs by LC-MS/MS analysis. The data set is classed as ADME, cell-based, Canis lupus familiaris. The following applies: dog. In a few lines:
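MDR1-MDCK monolayers grown 7–11 days on Transwells. Compound at 5 μM in HBSS pH 7.4 (final DMSO ≤1%) added apically (A–B) or basally (B–A). Incubated 2 h at 37 °C; both compartments quantified by LC–MS/MS against a >4-point calibration. Papp given in ×10−6 cm/s; efflux ratio = B–A/A–B. Duplicates.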

The target in data set [3] is Glutamate NMDA receptor; Grin1/Grin2b (Rattus norvegicus, UniProt P35439+Q00960). Description: Antagonist activity at rat recombinant NR1/NR2B receptor expressed in frog oocytes assessed as inhibition of glutamate/glycine-induced current by two electrode voltage clamp method. Type of data set: functional, cell-based, Oocyte. The method in brief: (§1)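 Xenopus oocytes expressing NR1/NR2 (wild type or amino terminal domain deletion mutant) recorded by TEVC at −40 mV, room temperature, pH 7.4–7.6, with EDTA 10 μM. Maximal glutamate/glycine applied alone, then with 5–8 successive compound concentrations. Leak-corrected; responses under 50 nA excluded. IC50 from fitted composite curve. NR1/NR2A oocytes were pre-incubated in 50 μM BAPTA-AM.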

Data set [4] concerns the target Glutamate NMDA receptor; Grin1/Grin2b (Rattus norvegicus) (UniProt P35439+Q00960). Briefly: Antagonist activity at rat recombinant NR1/NR2B receptor expressed in Xenopus laevis oocytes assessed as voltage-independent inhibition of glutamate/glycine-induced current at 0.054 uM by two electrode voltage clamp method. Type of data set: functional, cell-based. Particulars: Oocyte. The method in brief:
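Rat NR1/NR2B oocytes were voltage clamped and the current–voltage relation recorded for 50 μM glutamate plus 30 μM glycine, with and without 0.054 μM compound coapplied; n = 5.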

For data set [5], the target named is Glutamate NMDA receptor; Grin1/Grin2a (Rattus norvegicus, UniProt P35439+Q00959). Description: Antagonist activity at rat recombinant NR1/NR2A receptor expressed in Xenopus laevis oocytes assessed as inhibition of glutamate/glycine-induced current by two electrode voltage clamp method. The data set is classed as functional, cell-based, Oocyte. The method in brief: as §1

In data set [6] the target is T1, Glutamate NMDA receptor; GRIN1/GRIN2B (Homo sapiens, UniProt Q05586+Q13224). Briefly: Antagonist activity at human recombinant NR1/NR2B receptor expressed in frog oocytes assessed as inhibition of glutamate/glycine-induced current by two electrode voltage clamp method. Type of data set: functional, cell-based, Oocyte. The method in brief:
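Human NR1/NR2B cRNA injected into Xenopus oocytes. Two-electrode voltage clamp at −40 mV, 23 °C, 2–7 d after injection. Glutamate/glycine (50–100 μM/30 μM) applied, then with 5–8 compound concentrations. Bath contains 10 μM EDTA; leak-corrected.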

Data set [7] deals with Glutamate receptor ionotropic, NMDA 2B (Mus musculus, UniProt P35438+Q01097, D101A). Briefly: Antagonist activity at mouse NR1/NR2B receptor D101A mutant expressed in Xenopus laevis oocytes assessed as inhibition of glutamate/glycine-induced current by two electrode voltage clamp method. Type of data set: functional, cell-based, Oocyte. The method in brief: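 Oocytes express NR1/NR2B amino-terminal-domain mutants (mouse D101A point mutant; rat ATD deletion). Concentration–effect curves were recorded by two-electrode voltage clamp at −40 mV and 23 °C, with 50 μM glutamate plus 30 μM glycine. Each step is compound plus agonists, expressed relative to agonists alone.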

The species named for data set [8] is Rattus norvegicus. Briefly: Inhibition of voltage-gated potassium channel in Sprague-Dawley rat cortical neuron at 3 uM by whole cell patch clamp technique.
Data set [9] concerns the target T1, Glutamate NMDA receptor; GRIN1/GRIN2B. Description: Antagonist activity at human recombinant NR1/NR2B receptor expressed in frog oocytes assessed as inhibition of glutamate/glycine-induced current at 3 uM by two electrode voltage clamp method. Type of data set: functional, cell-based. The following applies: Oocyte.
Data set [10] can be described thus: Antagonist activity at rat NR1/NR2B receptor deltaATD mutant expressed in Xenopus laevis oocytes assessed as inhibition of glutamate/glycine-induced current by two electrode voltage clamp method. The data set is classed as functional, cell-based. The following applies: Oocyte. In a few lines:
as §1

Chain of Glutamate NMDA receptor; Grin1/Grin2a (Q00959 whole entry, other chains not shown): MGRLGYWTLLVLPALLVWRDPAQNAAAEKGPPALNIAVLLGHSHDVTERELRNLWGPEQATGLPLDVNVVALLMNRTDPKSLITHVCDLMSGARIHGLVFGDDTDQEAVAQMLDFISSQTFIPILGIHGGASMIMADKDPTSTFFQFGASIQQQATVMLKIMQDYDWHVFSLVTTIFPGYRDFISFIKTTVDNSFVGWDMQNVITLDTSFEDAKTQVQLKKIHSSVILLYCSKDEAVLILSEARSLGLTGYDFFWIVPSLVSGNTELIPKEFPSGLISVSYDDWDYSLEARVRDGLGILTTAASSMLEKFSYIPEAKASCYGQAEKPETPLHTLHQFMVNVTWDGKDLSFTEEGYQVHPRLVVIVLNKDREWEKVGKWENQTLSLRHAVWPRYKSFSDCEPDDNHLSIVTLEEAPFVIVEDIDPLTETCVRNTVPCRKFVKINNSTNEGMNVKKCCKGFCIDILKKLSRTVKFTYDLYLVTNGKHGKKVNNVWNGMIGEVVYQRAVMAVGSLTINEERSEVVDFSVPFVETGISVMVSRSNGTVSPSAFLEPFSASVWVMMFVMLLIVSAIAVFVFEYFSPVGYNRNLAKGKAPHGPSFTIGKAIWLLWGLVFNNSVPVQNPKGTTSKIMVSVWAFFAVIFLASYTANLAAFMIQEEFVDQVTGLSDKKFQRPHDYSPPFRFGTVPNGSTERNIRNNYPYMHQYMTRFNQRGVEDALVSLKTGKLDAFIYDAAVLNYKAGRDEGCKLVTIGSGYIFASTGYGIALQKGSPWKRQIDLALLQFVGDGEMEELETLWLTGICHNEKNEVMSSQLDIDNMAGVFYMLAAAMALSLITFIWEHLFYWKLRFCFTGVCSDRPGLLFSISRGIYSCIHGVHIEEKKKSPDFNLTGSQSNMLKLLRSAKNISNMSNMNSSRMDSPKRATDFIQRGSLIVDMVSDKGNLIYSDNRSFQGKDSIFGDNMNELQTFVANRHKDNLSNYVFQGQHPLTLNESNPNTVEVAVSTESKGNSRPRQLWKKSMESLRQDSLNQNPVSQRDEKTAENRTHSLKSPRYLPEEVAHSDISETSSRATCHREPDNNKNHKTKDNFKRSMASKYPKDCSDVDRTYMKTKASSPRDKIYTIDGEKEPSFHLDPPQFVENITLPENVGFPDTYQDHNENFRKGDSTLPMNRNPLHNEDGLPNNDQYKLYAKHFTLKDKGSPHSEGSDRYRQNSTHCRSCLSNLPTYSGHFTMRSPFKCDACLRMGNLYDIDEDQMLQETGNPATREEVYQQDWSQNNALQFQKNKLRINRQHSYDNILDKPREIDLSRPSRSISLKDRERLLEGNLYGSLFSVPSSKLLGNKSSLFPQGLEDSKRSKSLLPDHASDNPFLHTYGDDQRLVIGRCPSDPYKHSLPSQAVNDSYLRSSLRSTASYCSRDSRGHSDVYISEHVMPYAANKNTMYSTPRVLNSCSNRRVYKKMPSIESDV
Chain of Glutamate receptor ionotropic, NMDA 2B (Q01097 whole entry D101A, one chain of several): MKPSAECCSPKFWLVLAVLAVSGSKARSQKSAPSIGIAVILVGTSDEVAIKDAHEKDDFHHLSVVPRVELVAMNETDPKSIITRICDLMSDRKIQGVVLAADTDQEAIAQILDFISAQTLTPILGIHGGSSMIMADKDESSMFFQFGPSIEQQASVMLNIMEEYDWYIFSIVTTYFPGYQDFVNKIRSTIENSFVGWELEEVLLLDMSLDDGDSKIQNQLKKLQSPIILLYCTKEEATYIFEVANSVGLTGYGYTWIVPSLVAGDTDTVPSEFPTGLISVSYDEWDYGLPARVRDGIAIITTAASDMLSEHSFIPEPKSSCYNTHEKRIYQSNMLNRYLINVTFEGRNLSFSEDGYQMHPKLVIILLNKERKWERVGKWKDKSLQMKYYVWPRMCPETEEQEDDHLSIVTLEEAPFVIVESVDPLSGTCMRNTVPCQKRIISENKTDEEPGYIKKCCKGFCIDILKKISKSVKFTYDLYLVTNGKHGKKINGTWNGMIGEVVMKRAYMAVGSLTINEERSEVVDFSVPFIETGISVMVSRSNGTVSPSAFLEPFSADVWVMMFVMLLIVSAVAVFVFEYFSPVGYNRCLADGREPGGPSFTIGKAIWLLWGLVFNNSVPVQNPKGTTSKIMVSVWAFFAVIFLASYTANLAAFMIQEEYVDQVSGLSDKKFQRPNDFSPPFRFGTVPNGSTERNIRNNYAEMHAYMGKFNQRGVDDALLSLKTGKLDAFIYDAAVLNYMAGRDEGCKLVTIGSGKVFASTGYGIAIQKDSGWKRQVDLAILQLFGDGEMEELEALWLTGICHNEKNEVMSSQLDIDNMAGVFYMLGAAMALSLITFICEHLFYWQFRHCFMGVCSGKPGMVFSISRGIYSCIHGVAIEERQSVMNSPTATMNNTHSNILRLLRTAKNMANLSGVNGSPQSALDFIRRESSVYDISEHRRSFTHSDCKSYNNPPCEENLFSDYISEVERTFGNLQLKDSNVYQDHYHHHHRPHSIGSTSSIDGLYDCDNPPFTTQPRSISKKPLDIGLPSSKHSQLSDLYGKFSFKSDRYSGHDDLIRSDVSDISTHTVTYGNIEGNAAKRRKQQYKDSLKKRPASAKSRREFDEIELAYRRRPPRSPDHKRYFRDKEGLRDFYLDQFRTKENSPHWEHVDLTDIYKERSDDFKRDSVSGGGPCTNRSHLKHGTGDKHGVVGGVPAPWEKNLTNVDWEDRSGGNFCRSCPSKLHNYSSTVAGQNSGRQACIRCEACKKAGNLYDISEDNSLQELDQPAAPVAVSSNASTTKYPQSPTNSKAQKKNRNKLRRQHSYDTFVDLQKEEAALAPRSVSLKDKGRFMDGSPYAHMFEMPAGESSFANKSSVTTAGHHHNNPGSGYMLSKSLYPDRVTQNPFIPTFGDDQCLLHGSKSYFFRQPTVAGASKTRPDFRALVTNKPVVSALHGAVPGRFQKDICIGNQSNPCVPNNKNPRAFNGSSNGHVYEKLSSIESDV
Chain of Glutamate receptor ionotropic, NMDA 1/NMDA 2B (Q01097 whole entry, other chains not shown): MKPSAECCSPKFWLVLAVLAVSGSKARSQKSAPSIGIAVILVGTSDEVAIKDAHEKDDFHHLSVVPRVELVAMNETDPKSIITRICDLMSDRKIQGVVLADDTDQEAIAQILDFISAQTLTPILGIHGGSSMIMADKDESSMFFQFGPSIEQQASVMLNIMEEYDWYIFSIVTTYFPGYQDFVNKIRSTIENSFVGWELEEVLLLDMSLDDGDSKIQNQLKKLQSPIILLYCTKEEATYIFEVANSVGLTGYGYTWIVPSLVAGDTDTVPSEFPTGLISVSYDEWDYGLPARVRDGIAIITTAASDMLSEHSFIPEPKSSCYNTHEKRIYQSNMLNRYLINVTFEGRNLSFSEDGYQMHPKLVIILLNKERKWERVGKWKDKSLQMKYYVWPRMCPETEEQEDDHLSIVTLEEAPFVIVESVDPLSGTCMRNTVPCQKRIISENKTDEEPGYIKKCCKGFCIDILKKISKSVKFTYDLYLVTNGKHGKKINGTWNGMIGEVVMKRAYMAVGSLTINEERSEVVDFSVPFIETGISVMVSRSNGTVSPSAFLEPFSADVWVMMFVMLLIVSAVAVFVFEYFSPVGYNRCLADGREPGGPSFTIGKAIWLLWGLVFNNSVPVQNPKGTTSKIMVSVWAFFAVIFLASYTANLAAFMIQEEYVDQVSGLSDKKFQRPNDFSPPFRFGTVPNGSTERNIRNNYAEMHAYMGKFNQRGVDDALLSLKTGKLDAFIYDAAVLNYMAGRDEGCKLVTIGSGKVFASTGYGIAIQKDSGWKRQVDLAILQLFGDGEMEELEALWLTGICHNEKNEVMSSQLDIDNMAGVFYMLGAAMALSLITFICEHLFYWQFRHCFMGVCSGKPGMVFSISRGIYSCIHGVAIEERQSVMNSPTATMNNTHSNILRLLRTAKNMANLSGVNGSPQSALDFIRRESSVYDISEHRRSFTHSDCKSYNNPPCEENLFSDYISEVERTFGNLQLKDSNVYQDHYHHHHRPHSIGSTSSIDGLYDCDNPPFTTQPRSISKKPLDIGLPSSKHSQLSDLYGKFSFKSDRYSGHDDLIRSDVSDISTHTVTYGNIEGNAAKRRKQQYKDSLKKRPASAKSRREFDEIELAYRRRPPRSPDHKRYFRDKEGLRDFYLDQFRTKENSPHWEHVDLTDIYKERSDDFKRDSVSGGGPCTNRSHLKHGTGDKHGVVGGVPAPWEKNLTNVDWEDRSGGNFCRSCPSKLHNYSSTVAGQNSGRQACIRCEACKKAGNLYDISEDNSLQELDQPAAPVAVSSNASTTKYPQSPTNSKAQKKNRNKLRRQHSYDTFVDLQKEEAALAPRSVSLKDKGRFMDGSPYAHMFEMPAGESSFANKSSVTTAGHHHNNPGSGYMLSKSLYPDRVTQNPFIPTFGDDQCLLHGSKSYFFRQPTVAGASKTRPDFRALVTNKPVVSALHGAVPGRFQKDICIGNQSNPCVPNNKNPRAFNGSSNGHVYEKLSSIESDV

With `CS(=O)(=O)Nc1ccc(OCC(=O)NCCNc2ccc(Cl)c(Cl)c2)cc1`, the inhibition entry in the data set filed under Rattus norvegicus [1] and in the data set filed under Rattus norvegicus [8] was “inactive” in each case. Moreover, the IC50 (as a rule, the concentration that inhibits the measured activity by half) in data set [2] came to 36 nM; in [3], 57 nM; in [5] it was 82 µM; in [6], 54 nM; in [7], 52 µM; in data set [10], 563 µM. Besides, the apparent permeability coefficient (Papp) (usually a coefficient for how fast a substance crosses the barrier) in the data set on MDCK was 1.8 ×10⁻⁶ cm/s. The inhibition (usually how much of the control response was suppressed) in data set [4] is “Active”. Also, the inhibition in data set [9] was determined as 90%.
